Assay [1] deals with PBS RNA. The assay can be described thus: Binding affinity to HIV1 (+)PBS/(-)PBS RNA sequence assessed as inhibition of recombinant full-length HIV-1 nucleocapsid protein-mediated (+)/(-)PBS RNA annealing preincubated with (+)/(-)PBS RNA for 15 mins followed by NC addition and measured after 10 mins by RAMPA assay. Type of assay: nucleic-acid assay, Human immunodeficiency virus 1. An outline of the steps:
(§1)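 Each folded PBS RNA strand (1 μM) was preincubated with compound for 15 min at room temperature. The two strands were then mixed with annealer: NC at 3 μM for line 4, Tat(48–57) […]. Annealing ran 10 min at room temperature and products were resolved by gel. The annealer-induced duplex band was quantified to derive IC50, reported as mean ± SEM of triplicate experiments.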

Assay [2] concerns the target PBS RNA. Briefly: Binding affinity to HIV1 (+)/(-) PBS RNA sequence assessed as inhibition of HIV-1 Tat (48 to 57 residues) mediated (+)/(-)PBS RNA annealing preincubated with (+)/(-)PBS RNA for 15 mins followed by peptide addition and measured after 10 mins by RAMPA assay. Type of assay: nucleic-acid assay, Human immunodeficiency virus 1. An outline of the steps: as §1

Assay [3] concerns PBS RNA. Briefly: Binding affinity to HIV1 (+)PBS RNA assessed as compound-RNA complex formation at stoichiometry ratio of 1:1 incubated for 30 mins measured under non-denaturing conditions by ESI-MS analysis. Particulars: Human immunodeficiency virus 1. Type of assay: nucleic-acid assay. An outline of the steps: (§2)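 In ESI-MS spectra of compound–RNA mixtures, peaks for free RNA and complexed species were quantified. The percentage of bound substrate in each spectrum gave the relative binding affinity for each RNA construct.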

Assay [4] has as its system PBS RNA. Briefly: Binding affinity to HIV1 (-)PBS RNA assessed as compound-RNA complex formation at stoichiometry ratio of 1:1 incubated for 30 mins measured under non-denaturing conditions by ESI-MS analysis. Type of assay: nucleic-acid assay. Particulars: Human immunodeficiency virus 1. In a few lines: as §2
For assay [5], the system named is PBS RNA. The assay can be described thus: Binding affinity to HIV1 (+)PBS RNA assessed as compound-RNA complex formation at stoichiometry ratio of 2:1 incubated for 30 mins measured under non-denaturing conditions by ESI-MS analysis. Type of assay: nucleic-acid assay. Particulars: Human immunodeficiency virus 1. An outline of the steps: (§3)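 ESI-MS binding: compound–RNA mixtures analysed for free and compound-bound RNA species, including 2:1 complexes. Species peak intensities were quantified to give the free versus bound partitioning, and the percentage of bound substrate in each spectrum was used to derive relative binding affinity for each RNA construct.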

Assay [6] deals with PBS RNA. Briefly: Binding affinity to HIV1 (-)PBS RNA assessed as compound-RNA complex formation at stoichiometry ratio of 2:1 incubated for 30 mins measured under non-denaturing conditions by ESI-MS analysis. Type of assay: nucleic-acid assay. As to conditions: Human immunodeficiency virus 1. In a few lines:
as §3

Assay [7] deals with PBS RNA. The assay can be described thus: Binding affinity to HIV1 (+)PBS RNA at apical loop assessed as compound-RNA complex formation at stoichiometry ratio of 1:1 by MS/MS spectrum analysis. Type of assay: nucleic-acid assay. Particulars: Human immunodeficiency virus 1.

Calls of active or inactive are those of the source. The calls are words filed in the database; no cut-off is given here.

A word on the IC50: it is the concentration at which inhibition is half-maximal. Turning to `NCCCC(N)C(=O)NCC(=O)Nc1ccc2c(c1)C(=O)c1ccc(NC(=O)CNC(=O)C(N)CCCN)cc1C2=O` (stereo unspecified), the concentration for half-maximal inhibition (IC50) on PBS RNA [1] was determined as 30 µM; on PBS RNA [2], 34 µM. The outcome in the assay with PBS RNA [3] and in the assay on PBS RNA [4] was Active.
As for `C[C@H](NC(=O)C(N)CN)C(=O)Nc1ccc2c(c1)C(=O)c1ccc(NC(=O)[C@H](C)NC(=O)C(N)CN)cc1C2=O` (stereo partly specified), the half-inhibitory concentration (IC50) on PBS RNA [1] amounted to 54 µM; on PBS RNA [2] it was 45 µM. Also, the outcome in the assay on PBS RNA [3] and in the assay on PBS RNA [4] was Active.
Take `C[C@H](NC(=O)C(N)CCCN)C(=O)Nc1ccc2c(c1)C(=O)c1ccc(NC(=O)[C@H](C)NC(=O)C(N)CCCN)cc1C2=O` (stereo partly specified): the IC50 on PBS RNA [1] came out at 21 µM; on PBS RNA [2], 16 µM. Moreover, the result with PBS RNA [3] and with PBS RNA [4] was Active.
Take `C[C@@H](NC(=O)C(N)CCCN)C(=O)Nc1ccc2c(c1)C(=O)c1ccc(NC(=O)[C@@H](C)NC(=O)C(N)CCCN)cc1C2=O` (stereo partly specified): the IC50 at PBS RNA [1] was determined as 55 µM; on PBS RNA [2], 54 µM. The result with PBS RNA [3] and in the assay on PBS RNA [4] was Active.
Regarding `NCCCCC(N)C(=O)NCCC(=O)Nc1ccc2c(c1)C(=O)c1ccc(NC(=O)CCNC(=O)C(N)CCCCN)cc1C2=O` (stereo unspecified), the IC50 was 85 µM on PBS RNA [1] and over 100 µM on PBS RNA [2].
Take `NCCCC(N)C(=O)NCCC(=O)Nc1ccc2c(c1)C(=O)c1ccc(NC(=O)CCNC(=O)C(N)CCCN)cc1C2=O` (stereo unspecified): the IC50 on PBS RNA [1] and at PBS RNA [2] was 20 µM in each case. The result with PBS RNA [5] and in the assay with PBS RNA [6] was Active.
For the molecule `NCCC(N)C(=O)NCCC(=O)Nc1ccc2c(c1)C(=O)c1ccc(NC(=O)CCNC(=O)C(N)CCN)cc1C2=O` (stereo unspecified), the half-maximal inhibitory concentration (IC50) at PBS RNA [1] amounted to 30 µM; on PBS RNA [2], 24 µM. For the same molecule, the outcome in the assay on PBS RNA [3] and in the assay on PBS RNA [4] was Active.
For the molecule `C[C@H](NC1(N)CCNCC1)C(=O)Nc1ccc2c(c1)C(=O)c1ccc(NC(=O)[C@H](C)NC3(N)CCNCC3)cc1C2=O`, the half-inhibitory concentration (IC50) on PBS RNA [1] and on PBS RNA [2] was over 200 µM in each case. The outcome in the assay with PBS RNA [3] and in the assay on PBS RNA [4] was Active.
As for `C[C@H](NC(=O)C(N)CCN)C(=O)Nc1ccc2c(c1)C(=O)c1ccc(NC(=O)[C@H](C)NC(=O)C(N)CCN)cc1C2=O` (stereo partly specified), the figures for the half-inhibitory concentration (IC50) on PBS RNA [1] and at PBS RNA [2] were 88 µM and over 100 µM, respectively. The outcome in the assay with PBS RNA [3] and in the assay with PBS RNA [4] was Active.
As for `C[C@@H](NC1CCNCC1)C(=O)Nc1ccc2c(c1)C(=O)c1ccc(NC(=O)[C@@H](C)NC3CCNCC3)cc1C2=O`, the IC50 at PBS RNA [1] and at PBS RNA [2] was over 200 µM each time. In addition, the result with PBS RNA [3] and with PBS RNA [4] was Active.
Regarding `NCCCCC(N)C(=O)NCC(=O)Nc1ccc2c(c1)C(=O)c1ccc(NC(=O)CNC(=O)C(N)CCCCN)cc1C2=O` (stereo unspecified), the IC50 turned out to be 23 µM at PBS RNA [1] and 18 µM on PBS RNA [2]. Besides, the outcome with PBS RNA [5] and in the assay with PBS RNA [6] was Active.
With `C[C@@H](NC(=O)C(N)CCCCN)C(=O)Nc1ccc2c(c1)C(=O)c1ccc(NC(=O)[C@@H](C)NC(=O)C(N)CCCCN)cc1C2=O` (stereo partly specified), the values for the concentration for half-maximal inhibition (IC50) at PBS RNA [1] and at PBS RNA [2] were 54 µM and 48 µM, respectively. In addition, the result in the assay on PBS RNA [3] and in the assay with PBS RNA [4] was Active.
`C[C@H](NC(=O)C(N)CCCCN)C(=O)Nc1ccc2c(c1)C(=O)c1ccc(NC(=O)[C@H](C)NC(=O)C(N)CCCCN)cc1C2=O` (stereo partly specified): the half-maximal inhibitory concentration (IC50) was determined as 12 µM at PBS RNA [1] and 15 µM at PBS RNA [2]. The outcome with PBS RNA [5], with PBS RNA [6] and with PBS RNA [7] was Active.

The record behind these values is ChEMBL document CHEMBL4613313, “Multiple in Vitro Inhibition of HIV-1 Proteins by 2,6-Dipeptidyl-anthraquinone Conjugates Targeting the PBS RNA” (ACS Med Chem Lett, 2020).
